Experiments:
[1] = target: T1, bovine serum albumin (BSA) (Bos taurus, UniProt P02769); test: Steady-state fluorescence quenching of BSA; format: binding; details: for Number of binding sites n / Stern–Volmer constant Ksv / Bimolecular quenching rate parameter kq: 298 K; for Stern–Volmer constant Ksv: pH 7.4; for Bimolecular quenching rate parameter kq: τo = 10^–8 s; for Fluorescence quenching mechanism: BSA fluorescence, kq compared with 2.0 × 10^10 m^–1 s^–1
How it was run: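 BSA stock in PBS pH 7.4, with concentration set from absorbance (ε 43,824 M–1 cm–1); test compounds from DMSO stocks, 2.46–22.22 μM. Emission recorded in a 1.0 cm quartz cuvette at 298 K with excitation at 280 nm and 5 nm excitation/emission bandwidths. Stern–Volmer and modified Stern–Volmer plots analysed; kq calculated using τo of 10–8 s for native BSA.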

[2] = target: T1, bovine serum albumin (BSA); test: UV–vis absorption titration of BSA; format: binding; details: pH 7.4; for Enthalpy ΔH / Entropy ΔS: from Kb at 298 and 308 K
How it was run: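 Peltier-thermostatted spectrophotometer, 1 cm quartz cell, 1 nm slit, spectra over 200–500 nm. BSA in PBS pH 7.4 titrated with test compound (2.46–22.22 μM) and read at 279 nm; ligand-alone absorbance also recorded. Run at 298 and 308 K. Kb taken from the […] of the Benesi–Hildebrand plot, A0/(A–A0) versus 1/[compound]; thermodynamic parameters derived from Kb at both temperatures.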

[3] = target: T1, bovine serum albumin (BSA); test: Time-resolved fluorescence decay of BSA; format: binding; details: 298 K; for α1 / α2 / α3 / τ1 / τ2 / τ3: triexponential fitting
How it was run: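 Time-correlated single-photon counting with pulsed nanosecond LED excitation at 280 nm, 298 K. Instrument response recorded with a scattering solution; 114 ps per channel. Decays fitted as a sum of exponentials by nonlinear least-squares reconvolution, with pre-exponential factors normalized to 1 and errors taken as three standard deviations. Fit judged by χ2 and weighted residuals; average lifetime from triexponential fits.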

[4] = system: Plasmodium falciparum; details: read-out: IC50 antiplasmodial; P. falciparum; cited from earlier work

T1 sequence (P02769 25-607): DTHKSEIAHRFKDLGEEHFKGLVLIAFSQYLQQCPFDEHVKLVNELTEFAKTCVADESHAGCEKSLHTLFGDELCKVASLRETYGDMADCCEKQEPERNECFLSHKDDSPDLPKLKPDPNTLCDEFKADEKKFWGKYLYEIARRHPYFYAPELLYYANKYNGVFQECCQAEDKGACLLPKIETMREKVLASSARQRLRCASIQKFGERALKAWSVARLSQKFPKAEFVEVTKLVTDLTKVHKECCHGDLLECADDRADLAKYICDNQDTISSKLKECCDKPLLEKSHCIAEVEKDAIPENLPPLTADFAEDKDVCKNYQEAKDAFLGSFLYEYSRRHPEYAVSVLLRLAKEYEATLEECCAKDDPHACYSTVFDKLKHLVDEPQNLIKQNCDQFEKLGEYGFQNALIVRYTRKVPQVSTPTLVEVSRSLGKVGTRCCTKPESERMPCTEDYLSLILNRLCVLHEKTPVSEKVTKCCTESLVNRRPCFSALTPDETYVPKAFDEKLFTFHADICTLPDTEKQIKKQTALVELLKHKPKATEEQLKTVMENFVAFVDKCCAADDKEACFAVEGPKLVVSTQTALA

Compound | Number of binding sites n [1] | Stern–Volmer constant Ksv [1] | Bimolecular quenching rate parameter kq [1] | Fluorescence quenching mechanism [1] | Gibbs free energy ΔG ([2]; 298 K) | Gibbs free energy ΔG ([2]; 308 K) | Enthalpy ΔH [2] | Entropy ΔS [2] | τavg (average fluorescence lifetime of BSA) ([3]; ligand 2.46 μm) | α1 ([3]; ligand 2.46 μm) | α2 ([3]; ligand 2.46 μm) | α3 ([3]; ligand 2.46 μm) | τ1 ([3]; ligand 2.46 μm) | τ2 ([3]; ligand 2.46 μm) | τ3 ([3]; ligand 2.46 μm) | τavg (average fluorescence lifetime of BSA) ([3]; ligand 9.52 μm) | α1 ([3]; ligand 9.52 μm) | α2 ([3]; ligand 9.52 μm) | α3 ([3]; ligand 9.52 μm) | τ1 ([3]; ligand 9.52 μm) | other results
CC(C)=CCc1c(O)c(CC=C(C)C)c2oc3c(O)ccc(O)c3c(=O)c2c1O [gartanin] | 1 | 2.57 × 10^4 L mol^–1 | 2.57 × 10^12 | static quenching | –24.28 kJ mol^–1 | –23.68 kJ mol^–1 | –42.16 kJ mol^–1 | –0.06 kJ mol^–1 | 6.2 | 26.45% | 67.78% | 5.77% | 2.971 | 6.871 | 0.8793 | 6.2 | 30.06% | 64.04% | 5.91% | 3.0512 | τ2 ([3]; ligand 9.52 μm): 6.967; τ3 ([3]; ligand 9.52 μm): 0.8022; τavg (average fluorescence lifetime of BSA) ([3]; ligand 16.09 μm): 6.1; α1 ([3]; ligand 16.09 μm): 28.92%; α2 ([3]; ligand 16.09 μm): 64.86%; α3 ([3]; ligand 16.09 μm): 6.22%; τ1 ([3]; ligand 16.09 μm): 2.945; τ2 ([3]; ligand 16.09 μm): 6.882; τ3 ([3]; ligand 16.09 μm): 0.8547; τavg (average fluorescence lifetime of BSA) ([3]; ligand 22.22 μm): 6.2; α1 ([3]; ligand 22.22 μm): 30.4%; α2 ([3]; ligand 22.22 μm): 60.86%; α3 ([3]; ligand 22.22 μm): 8.74%; τ1 ([3]; ligand 22.22 μm): 3.254; τ2 ([3]; ligand 22.22 μm): 7.004; τ3 ([3]; ligand 22.22 μm): 0.9952
C[C@H]1C(=O)CC[C@@H]2[C@]1(C)CC[C@H]1[C@@]2(C)CC[C@@]2(C)[C@@H]3CC(C)(C)CC[C@]3(C)CC[C@]12C [friedelin] | 1 | 1.47 × 10^4 L mol^–1 | 1.47 × 10^12 | static quenching | –20.52 kJ mol^–1 | –19.22 kJ mol^–1 | –59.26 kJ mol^–1 | –0.13 kJ mol^–1 | 6.6 | 8.67% | 55.5% | 35.83% | 2.2687 | 5.696 | 7.962 | 6.7 | 13.49% | 84.08% | 2.43% | 2.6997 | IC50 [4]: 7.2 µM; τ2 ([3]; ligand 9.52 μm): 6.576; τ3 ([3]; ligand 9.52 μm): 14.2863; τavg (average fluorescence lifetime of BSA) ([3]; ligand 16.09 μm): 6.8; α1 ([3]; ligand 16.09 μm): 9.59%; α2 ([3]; ligand 16.09 μm): 86.56%; α3 ([3]; ligand 16.09 μm): 3.85%; τ1 ([3]; ligand 16.09 μm): 2.21; τ2 ([3]; ligand 16.09 μm): 6.354; τ3 ([3]; ligand 16.09 μm): 14.127; τavg (average fluorescence lifetime of BSA) ([3]; ligand 22.22 μm): 6.5; α1 ([3]; ligand 22.22 μm): 25.73%; α2 ([3]; ligand 22.22 μm): 71.9%; α3 ([3]; ligand 22.22 μm): 2.37%; τ1 ([3]; ligand 22.22 μm): 3.978; τ2 ([3]; ligand 22.22 μm): 7.1; τ3 ([3]; ligand 22.22 μm): 1.075

Reference: paper PMC10851409 (ACS Omega, 2024)
